Shown are actives, neighbours in structure and some others; about 3.8% of the full set was active somewhere.
TMEM16A act: activates or potentiates the mouse TMEM16A chloride channel. Q8BHY3. HEK293 TMEM16A/YFP-H148Q/I152L, iodide quench fluorescence; stronger effect = lower value. B-score at 10 µM. actives 0.3% (n = 340,000). AID 623877;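 active means fluorescence-ratio B-score plate-corrected deviation score at least 3 library SD below zero, with starting fluorescence score within 5 deviations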;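 further: channel opened by trigger with iodide after compound preincubation; score built on the fluorescence ratio of max minus min over baseline; more negative score means more quench and so TMEM16A activation or potentiation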
Beta apoptosis: beta cell apoptosis inhibition. actives 0.8% (n = 300,000). INS-1E cytokine-induced death, ATP luminescence, 48 h; percent of positive-control rescue, neutral wells zero. protection from apoptosis, % (no concentration beside the values);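 active means Every replicate reaches about 75%, or at least half do and their mean reaches it too, limit read from the data; inconclusive means At least half of replicates reach the limit but their mean does not; inactive means Under half of replicates reach the limit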;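 further: higher means more ATP so stronger rescue from cytokine killing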
MC4R ag barr: agonists of human melanocortin 4 receptor (MC4R) beta-arrestin; AID 540308; P32245; activation, % at 8.9 µM; actives 0.98% (n = 360,000); U2OS MC4R beta-arrestin complementation, luminescence; percent of melanotan II response, DMSO zero;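 active means activation above a per-plate cutoff, the mean activation of sample wells on that plate plus 3 SD, cut at about 8% in these data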
Target sequence (P32245 whole entry, looked up): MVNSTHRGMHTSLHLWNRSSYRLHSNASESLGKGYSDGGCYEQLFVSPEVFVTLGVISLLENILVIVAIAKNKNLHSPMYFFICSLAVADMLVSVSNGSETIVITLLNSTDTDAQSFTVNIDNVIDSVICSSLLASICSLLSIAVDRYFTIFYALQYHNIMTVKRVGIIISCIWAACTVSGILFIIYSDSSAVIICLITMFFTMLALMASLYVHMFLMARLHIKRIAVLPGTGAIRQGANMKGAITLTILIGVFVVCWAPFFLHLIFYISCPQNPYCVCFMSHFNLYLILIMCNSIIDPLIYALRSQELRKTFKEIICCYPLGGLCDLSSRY
CSC inhib: blocks cancer stem cells; cancer stem cell-like cells viability, luminescence; AID 2717; inhibition, % at 7.5 µM; actives 1.1% (n = 300,000); in the data active means inhibition above about 75%; inconclusive means no clear call, values can overlap the other calls; tested in HMLE shEcad cells
MC4R antagonist: antagonists of human melanocortin 4 receptor (MC4R); inhibition, % at 6.5 µM; actives 0.48% (n = 360,000); MC4R-expressing cells, MTII-stimulated cAMP, LANCE TR-FRET;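 active means inhibition above its plate's cutoff, the mean of tested wells on that plate plus 3 SD, cut at about 29% in these data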
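Assay system: U2OS-MC4R stable cell line; Also added: Melanotan II; Technique: Eu-cAMP/anti-cAMP TR-FRET, emission 671 nm; Times: 30-min compound, 1-h challenge, 1-h detection, room temperature.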
TMEM16A inh: inhibitors of mouse TMEM16A calcium-activated chloride channel; AID 588511; normalized B-score (activity score, 25-100; higher = stronger inhibition) at 10 µM; Q8BHY3; actives 1.2% (n = 310,000); HEK293 TMEM16A/YFP iodide influx fluorescence, ionomycin;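 active means ratio plate-corrected score three or more library SD toward inhibition, starting fluorescence score within five deviations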;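 further: score derived from kinetic fluorescence span divided by baseline fluorescence per well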
A number is an active result; n = inactive; u = inconclusive; x = no result given.

SMILES	TMEM16A act	Beta apoptosis	MC4R ag barr	CSC inhib	MC4R antagonist	TMEM16A inh
COc1ccc(C2=NOC(COc3ccc4c(C)cc(=O)oc4c3)C2)c(OC)c1 (stereo unspecified)	n	n	n	n	n	n
COc1ccc(/C=C/c2nc3ccccc3n2C)cc1	n	106	n	88	n	n
COc1cc(/C=N/NC(=O)c2c(-c3ccccc3)noc2C)ccc1O	n	n	n	n	n	n
CCCSc1nsc(NC(=O)C(c2ccccc2)c2ccccc2)n1	n	n	n	122	n	n
CC12CCC(C/C1=N\N=C1\NC(=O)/C(=C\c3cccc(Br)c3)S1)C2(C)C (stereo unspecified)	n	n	n	105	n	n
NC(CCc1ccccc1)c1csc(NC(=O)Nc2cccc(C(F)(F)F)c2)n1 (stereo unspecified)	x	x	8.8	x	n	x
Cc1ccc(/C=N/NC(=O)c2c(-c3ccccc3)noc2C)c(O)c1	n	93	n	n	n	n
Cc1cc(OCC(=O)NCC(c2cccs2)N2CCOCC2)ccc1C(C)C (stereo unspecified)	n	n	n	n	n	n
COc1cc(C(=O)Nc2sc3c(c2C(=O)NCc2ccco2)CCCC3)cc(OC)c1OC	n	n	n	n	n	n
CCCn1c(=O)[nH]c(=O)c2c1nc(-c1ccc(OC(F)(F)C(F)C(F)(F)F)cc1)n2CCOC (stereo unspecified)	n	n	10.0	n	n	n
Cc1ccccc1Nc1nc(N)nc(CCl)n1	n	n	n	n	n	n
O=C(Nc1cccnc1)C12CC3CC(CC(C3)C1)C2	n	n	n	n	n	n
Cc1ccccc1C(=O)Nc1cccc(C(=O)N/N=C/c2cc(Cl)cc([N+](=O)[O-])c2O)c1	n	101	n	n	n	n
CCOC(=O)/C(=N\Nc1ccc(Cl)cc1)c1csc(Nc2ccccc2)n1	n	n	n	n	n	100
C/C(=N\NC(=O)c1nnn(-c2nonc2N)c1CN1CCc2ccccc21)c1ccccc1O	n	92	n	91	n	n
Cc1ccc(Cl)cc1NC(=O)COC(=O)c1ccccc1O	n	n	n	n	n	n
O=C(CSc1nc(-c2ccco2)cc(C(F)(F)F)n1)Nc1ccccc1C(F)(F)F	n	n	9.4	75	n	n
CCOc1ccccc1C(=O)N1c2ccccc2Sc2ccccc21	n	n	n	n	n	100
Cc1nn(C)c(C)c1CN(C)S(=O)(=O)c1ccc2ccccc2c1	n	109	n	n	n	n
CC(C)C(c1nnnn1C1CCCC1)N(C)C1CCCCC1 (stereo unspecified)	n	n	n	n	n	n
COc1ccc(CCNC(=O)c2sc3cc(C)ccc3c2Cl)cc1	n	n	9.4	n	n	n
O=C(c1cc(-c2ccc(O)cc2)on1)N1CCN(c2ccccc2)CC1	n	n	n	104.3	n	n
CCC(C)NC(=O)c1cc2c(=O)n(CC)c3ccccc3c2s1 (stereo unspecified)	n	n	n	n	n	n
C[C@H]1CN=C(Nc2ccccc2)N1CC1CCCCCC1	-6.7	n	n	n	n	n
CC(C)CCCN1C(N(C)C)=NC[C@@H]1Cc1ccccc1	n	n	n	n	n	n
SMILES	TMEM16A act	Beta apoptosis	MC4R ag barr	CSC inhib	MC4R antagonist	TMEM16A inh
Cc1ccc(NC(=O)c2cc([N+](=O)[O-])ccc2N2CCCC2)cc1	n	n	n	x	n	n
N#Cc1c(-n2cccc2/C=N/O)sc2c1CCCC2	n	n	n	n	n	n
CC(C)C(NC(=O)C1CC(=O)N(Cc2ccccc2)C1)c1nc2ccccc2[nH]1 (stereo unspecified)	n	n	n	n	n	x
CCc1ccc(Oc2coc3cc(OCC(=O)Nc4cc(C)ccc4C)ccc3c2=O)cc1	n	n	n	n	n	n
COc1ccc(Cl)c(Cn2c(NCc3ccco3)nc3c2c(=O)n(C)c(=O)n3C)c1	n	77.8	n	n	n	n
Cc1ccc(C(=O)OC(C)C(=O)NC2CCCCC2C)s1 (stereo unspecified)	n	n	n	x	n	x
N#Cc1nc(-c2ccc(OCc3ccccc3)cc2)oc1NCCCn1ccnc1	n	n	n	88.2	n	n
CCCOc1ccc(-c2nc(C#N)c(NCCCn3ccnc3)o2)cc1	n	n	n	n	n	n
O=C(Nc1ccc(Cl)cc1)N1CCN(C(=O)C2CCCO2)CC1 (stereo unspecified)	n	n	n	n	n	n
CC(C)Cn1c(N)c(C(=O)COC(=O)CCNS(=O)(=O)c2ccccc2)c(=O)n(C)c1=O	n	n	n	n	n	25
COCCNC(=S)N(CCc1c(C)[nH]c2ccc(Cl)cc12)Cc1cccs1	n	n	n	79	n	100
CC1CCN(CCc2nc3cc(NC(=O)COc4ccc(Cl)cc4)ccc3n2C)CC1	n	x	n	n	n	n
COC(=O)c1cc(S(=O)(=O)NCCc2ccc(C)cc2)c[nH]1	n	n	n	n	n	25
Cn1c(=O)c2c(ncn2CC(=O)Nc2nc(-c3ccccc3Cl)cs2)n(C)c1=O	-10	n	n	x	n	n
O=C(/C=C/c1ccccc1)OCC(=O)c1c[nH]c2ccccc12	n	n	9.3	n	n	x
COc1ccc(N(CC(=O)N2CCN(C)CC2)S(=O)(=O)c2cc(C)ccc2OC)cc1Cl	n	n	n	n	n	n
Cc1ccc(-c2noc(CCC(=O)Nc3cccc(C(=O)NC4CC4)c3)n2)cc1	x	x	n	x	n	x
CCOC(=O)C1CCN(C(=O)c2c(C)oc3c2C(=O)c2ccccc2C3=O)CC1	n	102.0	n	n	n	n
CCN(C(=O)CSc1nnc(-c2ccc(OC)cc2)n1C(C)C)C1CCS(=O)(=O)C1 (stereo unspecified)	n	n	n	x	n	x
Cc1ccc(S(=O)(=O)N(C(=O)c2ccco2)c2cc3sc(=O)oc3c3ccccc23)cc1	n	n	n	n	n	n
